These results are taken from ChEMBL document CHEMBL4732114, “Design and structural optimization of novel 2H-benzo[h]chromene derivatives that target AcrB and reverse bacterial multidrug resistance” (Eur J Med Chem, 2021).

Values after ≈ are worked out from the molar mass of the structure shown. Active and inactive are the calls of the source. The rule behind the calls is not given here. Where only a bound is given, the exact number is not on record here.

Series [1] has as its target T1, Multidrug efflux pump subunit AcrB (Escherichia coli (strain K12)) (UniProt P31224).
T1 sequence (whole entry): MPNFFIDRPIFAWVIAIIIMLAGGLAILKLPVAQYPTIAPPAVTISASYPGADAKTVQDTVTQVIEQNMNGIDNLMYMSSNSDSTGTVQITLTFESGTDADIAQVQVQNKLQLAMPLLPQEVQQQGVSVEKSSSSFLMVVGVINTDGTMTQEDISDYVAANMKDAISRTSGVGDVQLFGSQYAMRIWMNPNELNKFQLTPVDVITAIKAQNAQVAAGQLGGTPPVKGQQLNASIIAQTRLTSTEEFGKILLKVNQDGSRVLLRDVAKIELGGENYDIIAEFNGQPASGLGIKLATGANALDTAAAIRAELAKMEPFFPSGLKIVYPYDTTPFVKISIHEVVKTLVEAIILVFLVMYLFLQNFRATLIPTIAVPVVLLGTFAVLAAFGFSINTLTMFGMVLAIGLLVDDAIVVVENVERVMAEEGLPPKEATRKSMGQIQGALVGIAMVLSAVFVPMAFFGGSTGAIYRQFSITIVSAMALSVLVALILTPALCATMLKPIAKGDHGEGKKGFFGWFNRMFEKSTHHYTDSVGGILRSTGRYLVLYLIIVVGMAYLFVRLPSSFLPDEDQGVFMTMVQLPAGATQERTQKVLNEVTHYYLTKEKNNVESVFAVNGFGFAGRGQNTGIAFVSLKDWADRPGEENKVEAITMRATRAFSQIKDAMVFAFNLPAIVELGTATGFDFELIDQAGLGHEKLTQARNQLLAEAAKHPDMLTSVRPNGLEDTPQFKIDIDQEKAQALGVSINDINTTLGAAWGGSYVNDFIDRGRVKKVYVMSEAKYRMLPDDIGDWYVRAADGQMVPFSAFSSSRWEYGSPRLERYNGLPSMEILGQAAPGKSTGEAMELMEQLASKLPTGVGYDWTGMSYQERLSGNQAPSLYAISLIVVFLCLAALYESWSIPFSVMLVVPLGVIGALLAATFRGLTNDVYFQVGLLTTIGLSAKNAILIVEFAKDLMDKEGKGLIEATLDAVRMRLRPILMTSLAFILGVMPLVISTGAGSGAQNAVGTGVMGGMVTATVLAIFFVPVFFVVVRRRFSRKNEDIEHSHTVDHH
Nature of the series: Inhibition of AcrB in Escherichia coli BW25113 assessed as reduction in glucose-induced nile red efflux at 100 uM preincubated for 15 mins followed by nile red addition and incubated for 3 hrs in shaker in presence of CCCP by fluorimetric analysis. To be noted: time 3.25 hrs. The method, boiled down:
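Wild-type and AcrB-deleted cells were preloaded with Nile Red, with or without compound. Fluorescence was recorded, and efflux was triggered at 100 s with 0.2% glucose. Traces were compared with the deletion-strain level. Triplicate experiments used different cell batches.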

Series [2] has as its target T1, Multidrug efflux pump subunit AcrB (Escherichia coli (strain K12)). Put plainly: Inhibition of AcrB in multidrug-resistant Escherichia coli BW25113 assessed as potentiation of chloramphenicol-induced antibacterial activity by measuring chloramphenicol MIC at 16 ug/ml by checkerboard titration method (reference value: 8 ug/ml). To be noted: dose 16.0 µg/ml.
Series [3] relates to Cell membrane. Put plainly: Induction of inner membrane permeabilization in wild type Escherichia coli BW25113 assessed as perturbation of proton motive force at 32 ug/ml measured after 10 mins in presence of CCCP and glucose by Di0C2(3) probe based fluorescence assay. To be noted: escherichia coli bw25113, 10 min, dose 32 µg/ml. The method, boiled down: (§1)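 Cell suspensions were left untreated or exposed to 8-128 µg/mL compound for 10 min. DiOC₂(3) was then added and fluorescence followed to a plateau. Cells were re-energized with 0.5% glucose, and the rise in fluorescence was read as membrane-potential build-up. CCCP was added last to dissipate the potential.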

The target of series [4] is T1, Multidrug efflux pump subunit AcrB (Escherichia coli (strain K12)). To be noted: Escherichia coli BW25113; dose 8.0 µg/ml.
Series [5] is described as follows: Toxicity in multidrug-resistant Escherichia coli BW25113 harboring AcrB deletion mutant assessed as growth inhibition by two-fold broth dilution method.
The target in series [6] is T1, Multidrug efflux pump subunit AcrB (Escherichia coli (strain K12)). To be noted: Escherichia coli BW25113; dose 64.0 µg/ml.
Series [7] has the same target. Put plainly: Inhibition of AcrB in multidrug-resistant Escherichia coli BW25113 assessed as potentiation of erythromycin-induced antibacterial activity by measuring erythromycin MIC at 16 ug/ml by checkerboard titration method (reference value: 64 ug/ml). As to conditions: dose 16.0 µg/ml.
The target is the same in series [8]. To be noted: Escherichia coli BW25113; dose 128.0 µg/ml.
Series [9] shares this target. Put plainly: Inhibition of AcrB in multidrug-resistant Escherichia coli BW25113 assessed as potentiation of erythromycin-induced antibacterial activity by measuring erythromycin MIC at 128 ug/ml by checkerboard titration method (reference value: 64 ug/ml). As to conditions: dose 128.0 µg/ml.
Series [10] has the same target. Put plainly: Inhibition of AcrB in multidrug-resistant Escherichia coli BW25113 assessed as potentiation of erythromycin-induced antibacterial activity by measuring erythromycin MIC at 64 ug/ml by checkerboard titration method (reference value: 64 ug/ml). As to conditions: dose 64.0 µg/ml.
For series [11] the target is unchanged. Nature of the series: Inhibition of AcrB in multidrug-resistant Escherichia coli BW25113 assessed as potentiation of tetraphenylphosphonium-induced antibacterial activity by measuring tetraphenylphosphonium MIC at 16 ug/ml by checkerboard titration method (reference value: 1024 ug/ml). As to conditions: dose 16.0 µg/ml.
Series [12] shares this target. Nature of the series: Inhibition of AcrB in multidrug-resistant Escherichia coli BW25113 assessed as potentiation of chloramphenicol-induced antibacterial activity by measuring chloramphenicol MIC at 64 ug/ml by checkerboard titration method (reference value: 8 ug/ml). To be noted: dose 64.0 µg/ml.
Series [13] in a line: Toxicity in multidrug-resistant Escherichia coli BW25113 assessed as growth inhibition by two-fold broth dilution method. A general note: In broth dilution the organism is exposed to a series of concentrations in liquid medium.
The target in series [14] is T1, Multidrug efflux pump subunit AcrB (Escherichia coli (strain K12)). Put plainly: Inhibition of AcrB in multidrug-resistant Escherichia coli BW25113 assessed as potentiation of levofloxacin-induced antibacterial activity by measuring levofloxacin MIC at 64 ug/ml by checkerboard titration method (reference value: 0.06 ug/ml). As to conditions: dose 64.0 µg/ml.
For series [15] the target is unchanged. Put plainly: Inhibition of AcrB in multidrug-resistant Escherichia coli BW25113 assessed as potentiation of levofloxacin-induced antibacterial activity by measuring levofloxacin MIC at 16 ug/ml by checkerboard titration method (reference value: 0.06 ug/ml). To be noted: dose 16.0 µg/ml.
Series [16] has as its system Cell membrane. Put plainly: Induction of inner membrane permeabilization in wild type Escherichia coli BW25113 assessed as perturbation of proton motive force at 8 ug/ml measured after 10 mins in presence of CCCP and glucose by Di0C2(3) probe based fluorescence assay. To be noted: escherichia coli bw25113, 10 min, dose 8 µg/ml. An outline of the steps:
as §1

As for `Cc1ccccc1COc1cccc2c3c(c(-c4nnco4)cc12)CCC(C)(C)O3`, the inhibition result in series [1] is “Active”. Also, the MIC in series [2] is 8 mg/L; in series [4] it was 16 mg/L (≈ 40 µM); in [5] it was above 128 mg/L; in [6], 16 mg/L (≈ 40 µM); in [7], 64 mg/L; in series [8], 16 mg/L (≈ 40 µM). The MIC was 16 mg/L in series [9]; 32 mg/L in [10]; 512 mg/L in series [11]; 8 mg/L in series [12]; above 512 mg/L in [13]; 0.06 mg/L in series [14]. Moreover, the MIC in [15] is 0.06 mg/L. Moreover, in the series on Cell membrane [3], the Activity entry is given as “Not Active”.
With `C=CC(=O)Nc1ccc(COc2cccc3c4c(c(C(=O)N5CCOCC5)cc23)CCC(C)(C)O4)cc1`, the inhibition entry in series [1] was “Active”. The MIC in [2] is 4 mg/L; in series [4], 16 mg/L (≈ 32 µM); in [5], above 128 mg/L; in [6] it was 16 mg/L (≈ 32 µM); in series [7] it was 16 mg/L; in series [8], 16 mg/L (≈ 32 µM). In addition, the MIC in [9] was 8 mg/L; in [10], 16 mg/L; in [11], 512 mg/L; in [12], 4 mg/L; in series [13], above 512 mg/L; in [14], 0.06 mg/L. The MIC in series [15] was 0.06 mg/L. Further, the Activity entry in the series on Cell membrane [16] is “Not Active”.
In the case of `CC1(C)CCc2c(C(=O)N3CCOCC3)cc3c(OCc4ccc(C(F)(F)F)cc4)cccc3c2O1`, the MIC in [2] is 8 mg/L; in [4], 16 mg/L (≈ 32 µM); in series [5] it was above 128 mg/L; in series [6], 16 mg/L (≈ 32 µM); in [7], 64 mg/L; in series [8] it was 16 mg/L (≈ 32 µM). In addition, the MIC in [9] is 16 mg/L; in [10], 16 mg/L; in series [11], 512 mg/L; in series [12] it was 8 mg/L; in [13] it was above 512 mg/L; in [14] it was 0.06 mg/L. Moreover, the MIC in [15] was 0.06 mg/L. The Activity result with Cell membrane [16] is given as “Not Active”.
For the compound `CC1(C)CCc2c(C(=O)O)cc3c(OCc4ccccc4)cccc3c2O1`, in series [1], the inhibition entry is “Active”. For the same compound, the MIC is 8 mg/L in series [2]; 16 mg/L (≈ 44.1 µM) in series [4]; above 128 mg/L in series [5]; 16 mg/L (≈ 44.1 µM) in [6]; 64 mg/L in series [7]; 16 mg/L (≈ 44.1 µM) in [8]. The MIC in series [9] was 32 mg/L; in series [10] it was 64 mg/L; in series [11], 1020 mg/L; in series [12], 4 mg/L; in [13], above 512 mg/L; in [14], 0.01 mg/L. The MIC in [15] is 0.06 mg/L. In the series with Cell membrane [3], the result was Active.
With `CC1(C)CCc2c(C(=O)N3CCOCC3)cc3c(OCc4ccccc4)cccc3c2O1`, the inhibition result in series [1] was “Active”. For the same compound, the MIC was 4 mg/L in series [2]; 16 mg/L (≈ 37.1 µM) in series [4]; above 128 mg/L in series [5]; 16 mg/L (≈ 37.1 µM) in series [6]; 64 mg/L in series [7]; 16 mg/L (≈ 37.1 µM) in series [8]. Moreover, the MIC in [9] is 8 mg/L; in series [10], 16 mg/L; in series [11], 512 mg/L; in series [12], 4 mg/L; in [13] it was above 512 mg/L; in series [14], 0.03 mg/L. Further, the MIC in series [15] worked out at 0.03 mg/L. In addition, in the series on Cell membrane [16], the Activity result is recorded as “Not Active”.
For the compound `CC1(C)CCc2c(-c3nnco3)cc3c(OCc4ccccc4)cccc3c2O1`, the inhibition result in series [1] is “Active”. Moreover, the MIC was 8 mg/L in series [2]; 16 mg/L (≈ 41.4 µM) in [4]; above 128 mg/L in [5]; 16 mg/L (≈ 41.4 µM) in [6]; 64 mg/L in series [7]; 16 mg/L (≈ 41.4 µM) in series [8]. Besides, the MIC in [9] is 16 mg/L; in series [10], 32 mg/L; in [11], 512 mg/L; in series [12], 4 mg/L; in [13], above 512 mg/L; in series [14] it was 0.06 mg/L. The MIC in series [15] is 0.06 mg/L. Moreover, the Activity result in the series with Cell membrane [3] is reported as “Not Active”.
`Cc1ccc(COc2cccc3c4c(c(-c5nnco5)cc23)CCC(C)(C)O4)cc1`: the inhibition result in [1] was “Active”. Also, the MIC in [2] was 8 mg/L; in series [4], 16 mg/L (≈ 40 µM); in series [5], above 128 mg/L; in series [6] it was 16 mg/L (≈ 40 µM); in [7] it was 32 mg/L; in series [8], 16 mg/L (≈ 40 µM). Besides, the MIC in series [9] was 8 mg/L; in [10], 16 mg/L; in [11], 512 mg/L; in [12], 8 mg/L; in [13] it was above 512 mg/L; in series [14], 0.03 mg/L. The MIC in [15] worked out at 0.03 mg/L. Besides, the Activity result in the series on Cell membrane [3] is “Not Active”.
Turning to `CC1CN(C(=O)c2cc3c(OCc4c(Cl)cccc4Cl)cccc3c3c2CCC(C)(C)O3)CC(C)O1` (configuration not stated), the inhibition entry in series [1] is “Active”. Besides, the MIC was 8 mg/L in series [2]; 16 mg/L (≈ 30.3 µM) in series [4]; 16 mg/L (≈ 30.3 µM) in [6]; 64 mg/L in [7]; 16 mg/L (≈ 30.3 µM) in series [8]; 64 mg/L in [9]. Further, the MIC in series [10] was found to be 64 mg/L; in series [11] it was 1020 mg/L; in series [12], 8 mg/L; in [14] it was 0.03 mg/L; in series [15], 0.03 mg/L. Besides, in the series with Cell membrane [16], the Activity entry is given as “Not Active”.
